AF4-AF9 inh: MLL-AF4/AF9 protein interaction inhibition | AID 651704 | 350,000 compounds, 0.47% hits | AlphaScreen, biotin-AF4 peptide binding to FLAG-AF9 | P42568 | inhibition, % at 10 µM;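 active = every replicate reaching a set inhibition limit, whatever the replicate mean, cut at about 25% in these data; inconclusive = mean inhibition reaches that limit but some replicates miss it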
ERAP1 inh: blocks human ERAP1 aminopeptidase activity; Q9NZ08; recombinant ERAP1, Leu-AMC fluorescence, 60 min; inhibition, % at 10.7 µM; 340,000 compounds, 0.15% hits; AID 652197;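 active = mean replicate inhibition of at least 30%, or all replicates individually reaching that 30% level; inactive = mean below 30% and not every replicate reaching it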
GSIS activator: primary screen for activators of insulin secretion dependent on glucose, INS-1E cells, GLuc reporter luminescence | INS-1E GLuc reporter insulin secretion, 2-3 h | activation, % at 16.6 µM | 370,000 compounds, 0.61% hits;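 active = lowest replicate activation of at least 40%, so every replicate reaches that level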
S100A4 inh HTS: inhibitors of human S100A4 binding to myosin IIA peptide; S100A4/TAMRA-MyoIIA peptide fluorescence polarization; 360,000 compounds, 0.14% hits; inhibition, % at 10.7 µM; P26447; AID 652163;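 active = mean inhibition of at least 70% across replicates, with every replicate also reaching that level; inconclusive = mean inhibition reaches 70% but some replicates fall short; inactive = mean inhibition below 70%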
Target sequence (P26447 whole entry, looked up): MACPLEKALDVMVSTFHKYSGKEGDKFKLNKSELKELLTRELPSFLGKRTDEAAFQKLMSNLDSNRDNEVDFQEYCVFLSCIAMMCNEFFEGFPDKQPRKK
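Compound dosing: one dose per compound; test system: human S100A4 monomer with TAMRA-labelled myosin IIA peptide; probe or stimulus: TAMRA-labelled myosin IIA heavy-chain peptide probe, 5 nM; medium: HEPES buffer with Ca2+, pH 7.2; schedule: 5 min incubation before reading; benchmarks: neutral control DMSO, positive control TFP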
RAD52 anneal inh: blocks human RAD52 DNA annealing. P43351. recombinant RAD52 DNA annealing, FRET fluorescence. inhibition, % at 18.7 µM. 360,000 compounds, 0.46% hits. AID 651710;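 active = every replicate showing at least 50% inhibition; inconclusive = mean inhibition at least 50% but not in every replicate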
Target sequence (P43351 whole entry, looked up): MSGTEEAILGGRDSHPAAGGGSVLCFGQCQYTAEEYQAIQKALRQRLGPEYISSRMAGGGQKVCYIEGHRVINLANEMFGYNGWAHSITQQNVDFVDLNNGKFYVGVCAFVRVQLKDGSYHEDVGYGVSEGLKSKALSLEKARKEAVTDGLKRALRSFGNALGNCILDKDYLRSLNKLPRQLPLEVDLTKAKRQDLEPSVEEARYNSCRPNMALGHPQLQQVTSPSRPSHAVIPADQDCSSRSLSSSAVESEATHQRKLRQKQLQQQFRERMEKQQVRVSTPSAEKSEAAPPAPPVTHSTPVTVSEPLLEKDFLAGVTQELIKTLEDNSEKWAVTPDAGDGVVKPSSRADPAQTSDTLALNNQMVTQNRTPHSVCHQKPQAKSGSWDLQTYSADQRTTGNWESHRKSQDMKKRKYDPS
RAD52 DNA ctr: binds DNA, flagging false RAD52 inhibitor hits; shares compounds with RAD52 anneal inh; Salmon sperm DNA/acridine orange FP displacement, DNA binding; AC50, µM; 1,000 compounds, 8% hits; AID 652128;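 active = fitted half-maximal concentration for signal loss at or below twice the highest dose tested, in every separate run, actives reach about 64 µM in these data; inconclusive = runs disagree, or flat partial signal loss, or poor fit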
Numbers stand for hits; 0 = inactive; ? = inconclusive; - = not tested or not shown. Sampled rows, rich in hits. Any-hit rate of the full collection: about 1.5%.

SMILES | AF4-AF9 inh | ERAP1 inh | GSIS activator | S100A4 inh HTS | RAD52 anneal inh | RAD52 DNA ctr
NC(=O)C1CCN(C(=S)NC2CC3C=CC2C3)CC1 (stereo not given) | 0 | 0 | 0 | 0 | 0 | -
Cc1cc(N/N=C/c2ccc(O)cc2)c2cccc(C)c2n1 | ? | 0 | 0 | 0 | 77.5 | 52.1µM
O=C(N[C@H]1CC[C@@H](CCn2cc(C3(O)CCCC3)nn2)O[C@H]1CO)c1ccccc1F | 0 | 0 | 0 | 0 | 0 | -
COC(=O)c1ccc(CN2CC(=O)N3[C@H](CO)[C@H](c4ccc(-c5ccccc5)cc4)[C@H]3C2)cc1 | - | - | 0 | - | - | -
CN(C)C=Nc1ccc2nc3c(cc2c1)[nH]c1ccccc13 | 0 | 0 | 0 | 0 | 95.7 | 22.7µM
CCC(=O)Nc1ccc2c(c1)C(=O)N(C)C[C@H](OC)[C@@H](C)CN(C(=O)c1cnccn1)[C@H](C)CO2 | 0 | 0 | 0 | 0 | 0 | -
C[C@H](CO)N1C[C@H](C)[C@@H](CN(C)Cc2ccc(C(=O)O)cc2)Oc2c(NC(=O)CCC(F)(F)F)cccc2C1=O | - | - | 0 | - | - | -
COc1nc(N=C(N)N)nc2ccc(C)cc12 | 0 | 0 | 0 | 0 | 79 | 0
CCN(CC)CCNC(=O)C(=O)Nc1cc2c3c(c1)CC(=O)N3CCC2 | 0 | 0 | 0 | 0 | 55.0 | 0
CN1C(=O)c2cc(NC(=O)c3ccccc3Cl)ccc2OC[C@H]2O[C@H](CC(=O)NCC(F)(F)F)CC[C@H]21 | 0 | 0 | - | 0 | 0 | -
Cc1noc(C)c1S(=O)(=O)N(C)C[C@H]1Oc2ccc(NS(C)(=O)=O)cc2C(=O)N([C@H](C)CO)C[C@@H]1C | - | - | 0 | - | - | -
Cc1csc(N2CCN(c3cc4c(cc3Cl)nc(-c3ccncc3)n4CCCN3CCCC3)CC2)n1 | 0 | 0 | - | 0 | 98 | 0
C[C@H](c1ccccc1)N1C[C@@H](COCc2ccccc2)Oc2cc(N3CC[C@H](N(C)C)C3)ccc2S1(=O)=O | 0 | 0 | 0 | 0 | 51 | 0
C[C@H](CO)N1C[C@H](C)[C@H](CN(C)Cc2ccccc2)Oc2cc(-c3ccccc3)ccc2S1(=O)=O | - | - | 0 | - | - | -
Cc1ccc(S(=O)(=O)Nc2ccc3c(c2)CC(=O)N([C@H](C)CO)C[C@@H](C)[C@@H](CN(C)S(=O)(=O)c2cn(C)cn2)O3)cc1 | 0 | 0 | 0 | 0 | 0 | -
CCN(CC)CCCNC(=O)c1cc(Nc2ccc(OC)cc2OC)nc2ccccc12 | 0 | 0 | 0 | 0 | 0 | 0
Cc1cc(C)c2c(c1)c1nnc(SCCN3CCCCC3)nc1n2C | 0 | 0 | 0 | 0 | 85.5 | 0
O=C(C[C@@H]1C[C@H]2c3cc(NC(=O)Nc4ccccc4F)ccc3O[C@H]2[C@@H](CO)O1)NCCc1ccccc1 | 0 | 0 | 0 | 0 | 0 | -
c1ccc(Nc2ccc(NCCc3c[nH]c4ccccc34)cc2)cc1 | - | 0 | - | 0 | 78 | 0
CCN(CC)CCNc1ncnc2c1sc1nc(N3CCOCC3)c3c(c12)CCCC3 | 0 | 0 | 0 | 0 | 66.3 | 65.1µM
CC(C)C(=O)Nc1ccc2c(c1)C(=O)N(C)[C@H]1CC[C@H](CC(=O)Nc3ccccc3)O[C@@H]1CO2 | 0 | 0 | 0 | 0 | 0 | -
COc1cc2c(cc1OC)CN1CCc3cc(OC)c(OC)cc3C1C2 (stereo not given) | 0 | 0 | 0 | 0 | 74 | 0
CO[C@H]1CN(C)C(=O)c2cc(NC(C)=O)ccc2OC[C@H](C)N(Cc2cccnc2)C[C@@H]1C | - | - | 0 | - | - | -
OC(CN1CCNCC1)Cn1c2ccccc2c2ccccc21 (stereo not given) | 0 | 0 | 0 | 0 | 79.0 | 0
CN(CCCCCCCCCCN(C)C(=O)Oc1cccc([N+](C)(C)C)c1)C(=O)Oc1cccc([N+](C)(C)C)c1 | 0 | 0 | 0 | 0 | 51.6 | 0
SMILES | AF4-AF9 inh | ERAP1 inh | GSIS activator | S100A4 inh HTS | RAD52 anneal inh | RAD52 DNA ctr
CN(C)CCNc1ncnc2c1sc1nc(N3CCCC3)c3c(c12)CC(C)(C)OC3 | 0 | 0 | 0 | 0 | 87.6 | 0
COc1ccc(C2c3ccc4ccccc4c3Oc3ncn(CCCN(C)C)c(=N)c32)cc1 (stereo not given) | 33.3 | 0 | 0 | 0 | 79.6 | 0
Cc1cc(C)c2nc(C)cc(N/N=C/c3ccc(O)cc3)c2c1 | 25.8 | 0 | 0 | 0 | 93.9 | ?
C[C@@H]1CN([C@@H](C)CO)C(=O)Cc2cc(N(C)C)ccc2O[C@@H]1CN(C)Cc1ccccc1 | 0 | 0 | 0 | 0 | 0 | -
CN1CCN(CCCC(=O)c2ccc(C3CCCC3)cc2)CC1 | 0 | 0 | 0 | 0 | 68 | 0
CCOCCCn1c(C)nc2c[n+](CC(=O)c3ccc4ccccc4c3)cc(Br)c21 | 0 | - | 0 | 0 | 64.4 | 0
OC(c1ccccc1)(c1ccccc1)C1CCN(CCCOc2ccc3c(c2)CCCC3)CC1 | 0 | 0 | 762 | 0 | 51 | 0
CCN(CC)CCC(=O)Nc1cccc2c1C(=O)c1ccccc1C2=O | 0 | 0 | - | 0 | 78.5 | 9.04µM
C/C=C/c1ccc2c(c1)O[C@@H](CN(C)C(=O)C1CCC1)[C@@H](C)CN([C@@H](C)CO)S2(=O)=O | - | - | 0 | - | - | -
CCCCCCCCCCCCCCCC[n+]1ccccc1 | 0 | 74.8 | 497.2 | 0 | 92.8 | ?
OC(CN1CCCCC1)Cn1c2ccc(Cl)cc2c2cc(Cl)ccc21 (stereo not given) | 0 | 0 | 0 | 0 | 59.1 | 0
COc1ccc(OC)c(N/C(N)=N/c2nc(C)cc(C)n2)c1 | 0 | 0 | 0 | 0 | 50.0 | 0
CO[C@H]1CN(C)C(=O)c2ccc(NC(=O)C3CC3)cc2OC[C@H](C)N(CC2CCOCC2)C[C@@H]1C | 0 | 0 | 0 | 0 | 0 | -
O=C1c2cccc(NCCNCCO)c2C(=O)c2cccc(NCCNCCO)c21 | 46.0 | 0 | 0 | 0 | 63.2 | 4.04µM
CN(C)CCCN(C(=O)/C=C/c1cccs1)c1nc2ccc(F)cc2s1 | 0 | 0 | 0 | 0 | 58.4 | 0
C[n+]1ccc(/C=C/c2ccccc2O)c2ccccc21 | 0 | 0 | 0 | 0 | 54.1 | 46.2µM
CO[C@@H]1CN(C)C(=O)c2cc(NC(=O)NC3CCCC3)ccc2OC[C@H](C)N(CC2CC2)C[C@H]1C | - | - | 0 | - | - | -
C[C@H]1CN(C)C(=O)c2cccc(NS(C)(=O)=O)c2O[C@@H]1CN(C)S(C)(=O)=O | - | - | 0 | - | - | -
CCCCCCCCCCCC1N=C(N)NC(CCCO)=C1C(=O)OC (stereo not given) | 0 | 44.0 | - | 0 | 88.2 | ?
Cc1nc(N2CCOCC2)nc(N2CCCCC2)c1[N+](=O)[O-] | - | - | 0 | - | - | -
CC(=O)N/C(=N/c1nc(C)cc(C)n1)Nc1ccc(C)cc1C | 0 | 0 | 0 | 0 | 0 | -
CCc1cc(C(=O)Nc2cc(S(=O)(=O)N(CC)CC)ccc2N2CCN(C)CC2)sc1C | 0 | 0 | 0 | 0 | 89 | 0
OC(CN1CCOCC1)Cn1c2ccccc2c2ccccc21 (stereo not given) | 0 | 0 | 0 | 0 | 0 | -
CC(=O)N1[C@@H]2CN(C(=O)NC(C)C)C[C@H]1C2c1ccccc1 (stereo not given in full) | - | - | 0 | - | - | -
O=C(NC1CCCC1)N1CC(=O)N2[C@H](CO)[C@@H](c3ccc(/C=C/c4ccccc4)cc3)[C@@H]2C1 | 0 | - | 0 | 0 | 0 | -
CS(=O)(=O)N1C[C@@H]2N[C@H](C1)C2c1ccc(-c2ccc(F)cc2)cc1 (stereo not given in full) | - | - | 0 | - | - | -
CC(C)CC#Cc1ccc([C@H]2[C@@H](CO)N3C(=O)CN(S(C)(=O)=O)C[C@H]23)cc1 | - | - | 0 | - | - | -
Cc1c(C)n(C)c2ccc(C(=O)NCCCN3CCN(C)CC3)cc12 | 0 | 0 | 0 | 0 | 74.2 | 0

Assay outcomes: PubChem BioAssay, Broad Institute
